# Bioassay records as filed in PubChem BioAssay.
# NPY1 pot ag: human NPY-Y1 potentiation or agonism, primary screen; P25929; NPY-Y1 expressing cells, potentiator/agonist activation; activation, % at 3.6 µM; 220,000 compounds, 0.37% hits; in the data active = activation above about 33%, passing the limit was not always enough;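 also: cells stimulated with NPY at EC10 then isoproterenol at EC100; 0% = low agonist plus stimulus and 100% = saturating agonist plus stimulus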
# Target sequence (P25929 whole entry, looked up): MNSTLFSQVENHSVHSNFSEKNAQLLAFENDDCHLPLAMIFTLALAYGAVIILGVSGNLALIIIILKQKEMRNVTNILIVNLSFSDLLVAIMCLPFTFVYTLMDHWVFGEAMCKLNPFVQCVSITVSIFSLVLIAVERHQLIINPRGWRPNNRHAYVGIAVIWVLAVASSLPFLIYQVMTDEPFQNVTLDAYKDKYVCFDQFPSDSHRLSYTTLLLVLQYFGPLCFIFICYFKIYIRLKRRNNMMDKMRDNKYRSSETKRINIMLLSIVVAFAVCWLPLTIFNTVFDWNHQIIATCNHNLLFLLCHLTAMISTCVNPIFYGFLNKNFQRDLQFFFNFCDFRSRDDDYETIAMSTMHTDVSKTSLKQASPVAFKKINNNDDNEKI
# NPY-Y2 antag: blocks the human neuropeptide Y Y2 receptor; P49146; NPY-Y2 expressing cells, antagonist mode; inhibition, % at 2.7 µM; 140,000 compounds, 0.99% hits; in the data active = inhibition above about 17%;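 also: 0% = vehicle with agonist challenge and 100% = reference antagonist with challenge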
# WT yeast gro inh: growth inhibition of WT yeast, mitochondrial fusion screen | 190,000 compounds, 2.1% hits | mitochondrial fusion phenotypic screen, WT strain | inhibition, % at 10 µM; in the data active = inhibition above about 58%; tested in S. cerevisiae
# RAM network inh: yeast RAM network inhibition | inhibition, % at 50 µM | S. cerevisiae dse1pr::URA3 reporter, 5-FOA growth OD615, 2 d; analog-sensitive cbk1-as2 kinase mutant strain | 190,000 compounds, 1.8% hits;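 active = inhibition above a set limit, 3 SD over mean compound inhibition, cut at about 8.4% in these data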;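 also: 0% = DMSO-only wells with no growth and 100% = 10 µM 1-NA-PP1 full growth; inhibition rescues growth on 5-FOA so higher OD means more RAM inhibition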
# NPY-Y1 antag: NPY-Y1 (human) receptor antagonism; inhibition, % at 3.6 µM; P25929; HEK293-CNG Y1 cells, membrane potential fluorescence; NPY at EC95, then isoproterenol; AID 1040; 200,000 compounds, 1% hits;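 active = inhibition above the campaign mean inhibition of all tested compounds plus 3 SD, cut at about 20% in these data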;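 also: 0% = DMSO wells given NPY plus isoproterenol and 100% = isoproterenol alone without NPY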
#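 Assay system: HEK293 Y1/CNG channel cell line; Doses: single compound dose of 3.6 µM, 0.4% DMSO; Timing: dye 3 h, compound 60 min room temperature, stimulation 45 min; Technique: Membrane-potential fluorescent dye readout; Measure: % inhibition of NPY effect.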
# NPY2 pot ag: potentiates or activates human NPY-Y2 receptor | activation, % at 3.6 µM | 220,000 compounds, 0.45% hits | P49146 | AID 1359 | cells expressing NPY-Y2, potentiator/agonist read-out; in the data active = activation above about 27%;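 also: cells stimulated with NPY near EC25 plus isoproterenol at EC100; 0% = vehicle plus submaximal agonist and 100% = vehicle plus saturating agonist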
# NPY-Y1 confirm: human NPY-Y1 potentiation or agonism, confirmation | cell-based NPY-Y1 potentiator/agonist assay | activation, % at 3.6 µM | 280 compounds, 20% hits | shares compounds with NPY1 pot ag; in the data active = activation above about 45%;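 also: cells challenged with NPY at its EC10 plus isoproterenol stimulus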
# NPY-Y2 counter: NPY-Y2 potentiation or agonism as NPY-Y1 counter-screen. shares compounds with NPY1 pot ag. HEK293-CNG cells, membrane-potential fluorescence (FLIPR), 1536-well. activation, % at 3.6 µM. 280 compounds, 20% hits; in the data active = activation above about 33%
# NPY-Y1 agonist: counter-screen for NPY-Y1 potentiators: agonists of human NPY-Y1; 280 compounds, 50% hits; HEK293 Y1-CNGC, membrane potential fluorescence, agonist mode; shares compounds with NPY1 pot ag; activation, % at 3.6 µM; AID 1697;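 active = percent activation above the mean of DMSO-only control wells plus 3 SD of those wells, cut at about 18% in these data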;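 also: cells challenged with isoproterenol plus Ro 20-1724 with no NPY in test wells; Y1 agonism lowers isoproterenol-driven cAMP and reduces probe fluorescence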
# NPY-Y2 ag: counter-screen for NPY-Y1 potentiators or agonists: agonists of NPY-Y2. AID 1698. HEK293 Y2-CNGC, membrane potential fluorescence, agonist mode. shares compounds with NPY1 pot ag. 280 compounds, 67% hits. activation, % at 3.6 µM;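 active = activation above the solvent-only control wells' mean plus 3 SD, cut at about 11% in these data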;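 also: 0% = DMSO with isoproterenol and 100% = 40 nM NPY maximal response; agonism lowers cAMP so well fluorescence drops in active wells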
# CNGC inh 2: CNG channel inhibition, counter-screen for NPY-Y1 potentiators; shares compounds with NPY1 pot ag; HEK293-CNG parental, isoproterenol cAMP, membrane potential fluorescence; inhibition, % at 3.6 µM; 280 compounds, 42% hits; AID 1704;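 active = inhibition above the mean of stimulated solvent-only control wells plus 3 SD, cut at about 22% in these data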;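 also: 0% = isoproterenol-stimulated DMSO wells and 100% = unstimulated DMSO wells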
# Active calls of the source: *; / = no result shown. Sampled rows, rich in hits. Any-hit rate of the full collection: about 4.9%.
SMILES,NPY1 pot ag,NPY-Y2 antag,WT yeast gro inh,RAM network inh,NPY-Y1 antag,NPY2 pot ag,NPY-Y1 confirm,NPY-Y2 counter,NPY-Y1 agonist,NPY-Y2 ag,CNGC inh 2
O=C(NCc1ccccc1)C1CC(=O)N(C2CCCCCC2)C1 (configuration not stated),-7,/,-7,1,0,6,/,/,/,/,/
COc1ccc(C)cc1N=Nc1ccc(O)c2ncccc12,47*,/,20,0,-10,20,49*,42*,57*,53*,51*
O=C(CN1c2ccccc2Sc2ccccc21)NNC(=O)Nc1cccc(Cl)c1,50*,/,/,/,/,9,48*,30,45*,36*,40*
Cc1cc(C)c(C)c(S(=O)(=O)Nc2ccccc2C(=O)O)c1C,-1,/,6,3,-1,-21,/,/,/,/,/
CC(C)Cn1c(N)c(C(=O)COC(=O)c2cnc(Cl)c(Cl)c2)c(=O)n(C)c1=O,42*,/,2,1,-3,24,38,42*,33*,24*,16
COc1cc2c3c(c1)c(N=NC(N)=S)c(O)n3C(C)(C)C=C2C,55*,/,/,/,/,24,74*,61*,47*,60*,54*
c1ccc(OCc2nc(-c3ccccc3)no2)cc1,-10,5,-4,1,1,-19,/,/,/,/,/
Cc1ccc(-c2[nH]c3ccccc3c2SCCNC(=O)c2ccc(S(=O)(=O)N3CCOCC3)cc2)cc1,48*,1,-1,4,-5,22,22,12,12,11*,10
COc1cc(OC)nc(/N=C/N(C)C)n1,8,/,1,1,4,-2,/,/,/,/,/
COC(=O)c1ccccc1NC(=O)CN1CCC(NC(=O)c2ccccc2C)CC1,-4,5,29,1,8,-4,/,/,/,/,/
CCN1CCC(NC(=O)Nc2cccc(C(F)(F)F)c2)CC1,36*,/,-3,1,-1,0,2,2,-2,-4,7
COc1cc(-c2nnc(COc3ccc4cc(Br)ccc4c3)o2)cc(OC)c1OC,-10,0,9,3,0,-1,/,/,/,/,/
CCn1cc(C(=O)NCc2ccco2)c2cc(OC)c(OC)cc2c1=O,-12,-1,12,2,1,-22,/,/,/,/,/
CCOC(=O)c1c(C)[nH]c(N=Nc2ccc(C)cc2)c1C,-51,-1,7,3,3,-25,/,/,/,/,/
CCOc1cc(C)cc2oc(=O)cc(-c3ccccc3)c12,-1,15,35,2,14,-15,/,/,/,/,/
Cn1c(C(C#N)C2=C(Cl)C(=O)N(c3ccccc3)C2=O)nc2ccccc21 (configuration not stated),36*,-7,20,5,-17,30,71*,60*,83*,72*,58*
COc1cccc(C(=O)O/N=C(\N)c2ccncc2)c1,9,2,29,4,2,-8,/,/,/,/,/
NS(=O)(=O)c1ccc(CCNc2ncnc3c2c(-c2ccccc2)cn3-c2ccc(F)cc2)cc1,105*,-1,36,1,-6,-7,6,-2,-5,3,5
O=C(c1ccco1)N1CCN(S(=O)(=O)c2ccc3[nH]c(=O)oc3c2)CC1,-16,1,0,0,3,-14,/,/,/,/,/
CCN(CC(=O)Nc1ccccc1SC)Cc1nc2ccccc2c(=O)[nH]1,3,/,/,/,/,-1,/,/,/,/,/
CC(C)c1ccc2[nH]c(O)c(N=NC(=O)c3cccc(S(=O)(=O)Nc4cccc(Cl)c4)c3)c2c1,50*,/,/,/,/,-8,29,23,24*,28*,20
Cc1ccc(S(=O)(=O)Nc2nc3ccccc3nc2Nc2cccc(S(=O)(=O)N3CCCC3)c2)cc1,45*,/,2,4,-14,18,74*,71*,67*,65*,44*
Cn1c(CSCc2ccc(Cl)cc2Cl)n[nH]c1=S,65*,/,54,0,0,-16,-3,2,0,7,-9
COC(=O)c1ccc(NC(=O)CN2CCN(c3ccccc3C)CC2)cc1,54*,10,16,0,13,10,-37,-26,-22,-4,-27
CCn1c(SCC(=O)Nc2cccc(C)n2)nnc1-c1ccco1,4,2,1,0,-1,-1,/,/,/,/,/
SMILES,NPY1 pot ag,NPY-Y2 antag,WT yeast gro inh,RAM network inh,NPY-Y1 antag,NPY2 pot ag,NPY-Y1 confirm,NPY-Y2 counter,NPY-Y1 agonist,NPY-Y2 ag,CNGC inh 2
Cc1ccc(NC(=O)COC(=O)c2ccc([N+](=O)[O-])o2)cc1S(=O)(=O)N1CCCCC1,41*,/,6,3,9,5,-7,-2,-14,-4,5
Cc1cccc(C)c1Nc1c(-c2ccccn2)nc2ccccn12,46*,/,68,0,-7,27,48*,34*,39*,41*,31*
CCCN1C(=O)/C(=C/c2ccc(OCC(=O)OCC)cc2)NC1=S,78*,/,7,3,-7,22,122*,101*,110*,105*,100*
O=C(Nc1cc(Cl)ccc1O)c1cc2n(n1)C(C(F)(F)F)CC(c1ccc3c(c1)OCO3)N2 (configuration not stated),13,-3,34,7,-7,21,/,/,/,/,/
CNC(=S)NC1CC2CCCC(C1)N2Cc1ccco1 (configuration not stated),8,3,15,0,3,0,/,/,/,/,/
COc1cccc(CN(C(=O)Cn2nnc(-c3ccccc3F)n2)C(C(=O)NC(C)(C)C)c2ccncc2)c1 (configuration not stated),-3,/,-6,1,4,-4,/,/,/,/,/
O=C(Nc1ccc(Cl)cc1Cl)NC1CCN(S(=O)(=O)c2ccc(F)cc2)CC1,48*,/,/,/,/,6,42,30,18*,13*,14
CC(C)c1ccc2c(c1)CCC1C(C)(CN)CCCC21C (configuration not stated),47*,/,/,/,/,33,48*,42*,34*,40*,22
